Experimental data reported in ChEMBL document CHEMBL1127347, “Synthesis and biological activity of bile acid-derived HMG-CoA reductase inhibitors. The role of 21-methyl in recognition of HMG-CoA reductase and the ileal bile acid transport system” (J Med Chem, 1994).
pIC50: −log10 of the molar value.

Legend:
Oryctolagus cuniculus [1] = species: Oryctolagus cuniculus; test: (§1) Tested for inhibition of Na+ -dependent [3H]taurocholate uptake into rabbit ileal brush border membrane vesicles; type: functional
Method in brief: (§2)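 Ileal brush border vesicles from male New Zealand white rabbits (4-5 kg), prepared by Mg2+ precipitation and kept in liquid nitrogen. Vesicles (50 μg protein) in 10 mM Tris-Hepes pH 7.4/300 mM mannitol were added to medium at 30 °C containing 50 μM [3H]taurocholate with 100 mM NaCl or 100 mM KCl. Uptake stopped at 60 s with ice-cold stop solution, then filtration and scintillation. Na+-dependent uptake taken as NaCl minus KCl uptake; mean ± SD, 3-10 independent experiments with different membrane preparations.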

HepG2 = test: Tested for inhibition of cholesterol biosynthesis in HEP G2 cells; type: functional, cell-based; settings: Homo sapiens
Method in brief: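 HEP G2 cells seeded at 5×10^4 cells/cm², grown 24 h in RPMI 1640/10% FCS, then 24 h in 10% lipoprotein-deficient serum. Cholesterol isolated by TLC and counted, corrected for recovery of [3H]cholesterol.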

Oryctolagus cuniculus [2] = species: Oryctolagus cuniculus; test: as §1; type: functional; method in brief: as §2; remark: listed apart in the source
[3] = target: T1, 3-hydroxy-3-methylglutaryl-coenzyme A reductase (Rattus norvegicus, UniProt P51639); test: Tested for inhibition of rat liver microsomal HMG-CoA reductase
T1 sequence (P51639 whole entry): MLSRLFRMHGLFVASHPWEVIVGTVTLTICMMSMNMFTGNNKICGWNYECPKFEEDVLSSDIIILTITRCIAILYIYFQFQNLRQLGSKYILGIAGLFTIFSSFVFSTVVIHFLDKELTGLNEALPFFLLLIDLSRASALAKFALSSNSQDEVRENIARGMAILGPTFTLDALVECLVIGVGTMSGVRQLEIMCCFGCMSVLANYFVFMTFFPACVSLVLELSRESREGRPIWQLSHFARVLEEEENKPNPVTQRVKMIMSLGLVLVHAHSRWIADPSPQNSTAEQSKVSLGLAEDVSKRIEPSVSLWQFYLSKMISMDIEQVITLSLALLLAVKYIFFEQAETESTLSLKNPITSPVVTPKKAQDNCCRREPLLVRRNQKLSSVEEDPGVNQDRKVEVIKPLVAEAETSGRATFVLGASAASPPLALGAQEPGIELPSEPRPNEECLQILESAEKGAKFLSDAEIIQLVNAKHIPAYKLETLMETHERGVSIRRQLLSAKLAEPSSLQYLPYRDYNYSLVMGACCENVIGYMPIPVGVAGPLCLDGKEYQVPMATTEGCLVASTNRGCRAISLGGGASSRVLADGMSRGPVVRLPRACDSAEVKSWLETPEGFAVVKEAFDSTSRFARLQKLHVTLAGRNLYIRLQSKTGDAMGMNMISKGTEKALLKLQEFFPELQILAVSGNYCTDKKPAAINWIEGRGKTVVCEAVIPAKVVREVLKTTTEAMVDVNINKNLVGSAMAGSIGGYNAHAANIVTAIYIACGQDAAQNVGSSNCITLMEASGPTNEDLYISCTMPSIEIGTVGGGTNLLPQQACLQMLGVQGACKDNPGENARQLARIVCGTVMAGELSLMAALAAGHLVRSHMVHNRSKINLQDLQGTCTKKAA
Method in brief: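 Microsomes came from livers of male Wistar rats (200-220 g) fed 2% cholestyramine for 10 days. Assay at pH 7.4 with 40 μg microsomal protein, NADP, glucose-6-phosphate and G6P dehydrogenase. Mevalonolactone separated on anion-exchange column and counted. Six concentrations in triplicate; IC50 read graphically, mean ± SD of three independent experiments.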

CC[C@H](C)C(=O)O[C@H]1C[C@H]2[C@@H](CC[C@@H]3C[C@H](O)CC[C@@]32C)[C@@H]2CCC([C@H](C)C[C@H]3C[C@@H](O)CC(=O)O3)[C@@]12C (stereo partly specified)
IC25 (Oryctolagus cuniculus [1]): 47 µM
IC75 (Oryctolagus cuniculus [1]): 166 µM
pIC50 (HepG2): 4.26
pIC50 (Oryctolagus cuniculus [2]): 4.04
pIC50 [3]: 5.15

CC[C@H](C)C(=O)O[C@H]1C[C@H]2[C@@H](CC[C@@H]3C[C@H](O)CC[C@@]32C)[C@@H]2CCC([C@H](C)C[C@@H]3C[C@@H](O)CC(=O)O3)[C@@]12C (stereo partly specified)
IC25 (Oryctolagus cuniculus [1]): 37 µM
IC75 (Oryctolagus cuniculus [1]): 148 µM
pIC50 (HepG2): 4.79
pIC50 (Oryctolagus cuniculus [2]): 4.07
pIC50 [3]: 6.19

CC[C@H](C)C(=O)O[C@H]1C[C@@H](C)C=C2C=C[C@H](C)[C@H](CC[C@@H]3C[C@@H](O)CC(=O)O3)[C@H]21 [LOVASTATIN]
IC25 (Oryctolagus cuniculus [1]): 230 µM
IC75 (Oryctolagus cuniculus [1]): > 250 µM
pIC50 (HepG2): 7.54
pIC50 (Oryctolagus cuniculus [2]): < 3.60
pIC50 [3]: 8.15

CC[C@H](C)C(=O)O[C@H]1C[C@H]2[C@@H](CC[C@@H]3C[C@H](O)CC[C@@]32C)[C@@H]2CCC(CC[C@H]3C[C@@H](O)CC(=O)O3)[C@@]12C (stereo partly specified)
IC25 (Oryctolagus cuniculus [1]): 87 µM
IC75 (Oryctolagus cuniculus [1]): > 250 µM
pIC50 (HepG2): 5.09
pIC50 (Oryctolagus cuniculus [2]): 3.73
pIC50 [3]: 6.00

C[C@H](CCC(=O)NCCS(=O)(=O)O)[C@H]1CC[C@H]2[C@@H]3[C@H](O)C[C@@H]4C[C@H](O)CC[C@]4(C)[C@H]3CC[C@]12C [TAUROCHENODEOXYCHOLATE]
IC25 (Oryctolagus cuniculus [1]): 13 µM
IC75 (Oryctolagus cuniculus [1]): 61 µM
pIC50 (Oryctolagus cuniculus [2]): 4.55

CC[C@H](C)C(=O)O[C@H]1C[C@H]2[C@@H](CC[C@@H]3C[C@H](O)CC[C@@]32C)[C@@H]2CCC(CC[C@@H]3C[C@@H](O)CC(=O)O3)[C@@]12C (stereo partly specified)
IC25 (Oryctolagus cuniculus [1]): 87 µM
IC75 (Oryctolagus cuniculus [1]): > 250 µM
pIC50 (HepG2): 5.74
pIC50 (Oryctolagus cuniculus [2]): 3.77
pIC50 [3]: 6.70

C[C@H](CCC(=O)O)[C@H]1CC[C@H]2[C@@H]3[C@H](O)C[C@@H]4C[C@H](O)CC[C@]4(C)[C@H]3C[C@H](O)[C@]12C [CHOLIC ACID]
IC25 (Oryctolagus cuniculus [1]): 40 µM
IC75 (Oryctolagus cuniculus [1]): 152 µM
pIC50 (Oryctolagus cuniculus [2]): 4.08
